One data set has as its system MCF 10A. As to the kind of experiment: CellTiter‐Blue cell viability assay. It is filed as cell-based, human. Particulars: read-out: IC50 (µM) MCF 10A, 24 h, peptide 0.01 to 100 µM, serum‐free medium. In outline:
(§1)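 Cells were seeded per mL as follows: BT‑20, SKBR3 and Hs68 at 1.5×10⁵; BT‑474 at 3.0×10⁵; MCF 10A at 4.0×10⁵; MDA‑MB‑231 at 1.0×10⁵. After 24 h, wells were PBS‑washed twice and exposed to test compound in complete serum‑free medium for 24 h at 37 °C, 5% CO₂. CellTiter‑Blue was added for 3 h and fluorescence read at 560/590 nm. Untreated cells set 100%, 1% Triton X‑100 set 0%. IC50 came from a log(inhibitor)–normalized response fit, using independent cultures on different days.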

The test system of a further data set is Hs68. Put plainly: CellTiter‐Blue cell viability assay. It counts as cell-based, human. Particulars: read-out: IC50 (µM) Hs68, 24 h, peptide 0.01 to 100 µM, serum‐free medium. In outline: as §1
The subject of data set [1] is MDA‐MB‐231. Put plainly: CellTiter‐Blue cell viability assay. It counts as cell-based, human. Particulars: read-out: IC50 (µM) MDA‐MB‐231, 24 h, peptide 0.01 to 100 µM, serum‐free medium. In outline: as §1
Data set [2] concerns human red blood cells (RBCs). Put plainly: Hemolytic activity. It counts as cell-based. Particulars: 100 µM peptide, human RBCs 0.25% v/v in PBS pH 7.4, 24 h, 37 °C. An outline of the steps: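 Blood spun 1000 g for 10 min at 4 °C and washed three times. RBCs held at 0.25% v/v in PBS pH 7.4 with a peptide series (0.01–100), 24 h at 37 °C with gentle agitation. After spinning 1000 g for 5 min at 4 °C, supernatant hemoglobin read at A415. PBS is 0% and 1% Triton X‐100 is 100%; melittin served as peptide control. % = (A − Aneg)/(Apos − Aneg) × 100.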

The next data set relates to SKBR3. Put plainly: CellTiter‐Blue cell viability assay. It is filed as cell-based, human. Particulars: read-out: IC50 (µM) SKBR3, 24 h, peptide 0.01 to 100 µM, serum‐free medium. An outline of the steps: as §1
The test system of another data set is BT‐20. Put plainly: CellTiter‐Blue cell viability assay. Particulars: read-out: IC50 (µM) BT‐20, 24 h, peptide 0.01 to 100 µM, serum‐free medium. It counts as cell-based, human. An outline of the steps:
as §1

A further data set has as its system BT‐474. Put plainly: CellTiter‐Blue cell viability assay. It is filed as cell-based, human. Particulars: read-out: IC50 (µM) BT‐474, 24 h, peptide 0.01 to 100 µM, serum‐free medium. In outline:
as §1

Data set [3] has as its system MDA‐MB‐231. Put plainly: Internalization of CF‐labeled peptide, flow cytometry and confocal microscopy. It counts as cell-based, human. Particulars: CF‐labeled peptide 1 µM, flow cytometry. An outline of the steps:
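Cells seeded 5.0 × 10⁴ per well for 24 h, then washed. Exposed to CF‐labelled peptide (final 1) for 15, 60, 360 and 1440 min at 37 °C, 5% CO₂. Collected and washed; 10 000 cells read by flow cytometry, with autofluorescence subtracted. Duplicates on three independent days.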
On the technique in general: In flow cytometry, cells or beads pass a laser one at a time.

Peptide text beside a SMILES is read from it.

Consider three compounds from PMC9298314 (The Febs Journal, 2021).

The term IC50 denotes the midpoint of a concentration-inhibition curve. Consider `C[C@H](NC(=O)[C@H](CCCCN)NC(=O)[C@H](Cc1ccc(O)cc1)NC(=O)[C@H](CCCCN)NC(=O)[C@H](CCCCN)NC(=O)[C@H](CCCCN)NC(=O)[C@H](Cc1ccc(O)cc1)NC(=O)[C@H](CCCNC(=N)N)NC(=O)[C@H](CCCCN)NC(=O)[C@@H](N)CCCCN)C(=O)N[C@@H](Cc1ccc(O)cc1)C(=O)N[C@@H](CCCCN)C(=O)N1CCC[C@H]1C(=O)N[C@@H](Cc1ccc(O)cc1)C(=O)N[C@@H](CCCCN)C(=O)N[C@@H](CCCCN)C(=O)N[C@@H](CCCCN)C(=O)N[C@@H](CCCCN)C(=O)N[C@@H](CCCCN)C(=O)N[C@@H](Cc1ccccc1)C(N)=O` [vCPP0275] (H-KKRYKKKYKAYKPYKKKKKF-NH2), for which the IC50 with MCF 10A is more than 100 µM; with Hs68 it was more than 100 µM; in the data set with MDA‐MB‐231 [1], more than 100 µM; with SKBR3, 34 ± 1 µM; in the data set with BT‐20, 44.8 ± 1.1 µM; with BT‐474, more than 100 µM. Besides, in data set [2], the “H max (% hemolysis at the highest concentration tested)” value is 14.6 ± 0.9%.
For `CC(C)C[C@H](NC(=O)CNC(=O)[C@H](CC(C)C)NC(=O)[C@H](CC(C)C)NC(=O)[C@H](CCC(N)=O)NC(=O)[C@H](CCCNC(=N)N)NC(=O)[C@H](CC(C)C)NC(=O)[C@@H](NC(=O)[C@H](CC(C)C)NC(=O)[C@H](CCCNC(=N)N)NC(=O)[C@@H](N)CCCNC(=N)N)[C@@H](C)O)C(=O)NCC(=O)N[C@@H](CO)C(=O)N[C@@H](CCCNC(=N)N)C(=O)N[C@@H](CCCNC(=N)N)C(=O)N[C@@H](CCCNC(=N)N)C(=O)N[C@@H](CCCNC(=N)N)C(=O)N[C@@H](CCCNC(=N)N)C(=O)N[C@@H](CO)C(=O)N[C@@H](CCCNC(=N)N)C(N)=O` [vCPP0769] (H-RRLTLRQLLGLGSRRRRRSR-NH2), the IC50 was 55.4 ± 1.7 µM in the data set with MCF 10A; 53.4 ± 0.7 µM in the data set on Hs68; 9 ± 0.1 µM in the data set on MDA‐MB‐231 [1]; 21.1 ± 2 µM in the data set with SKBR3; 3.5 ± 1.5 µM in the data set on BT‐20; 37.5 ± 1.7 µM in the data set on BT‐474. Besides, the “H max (% hemolysis at the highest concentration tested)” value in data set [2] amounted to 56.2 ± 1.5%.
With “CF‐WRRRYRRWRRRRRWRRRPRR‐amide [CF‐vCPP2319]”, the “Fluorescence intensity decay with time, MDA‐MB‐231” value with MDA‐MB‐231 [3] is on record as “decreases slowly during 24 h”.
